Results from different studies.
Compare with care: the assays were run in different laboratories.
Target: Serine/threonine-protein kinase PLK2 (PLK2, Homo sapiens, UniProt Q9NYY3)

Compound | test | conditions | remaining binding
COc1ccnn2ncc(-c3ccnc(N(C)C)n3)c12 | binding | 1 µM | 93%
COc1ncc2cc3ccccc3nc2c1C#N | cell-free assay, competition with immobilised ligand | 5 µM | 45%
O=C(NCCCN1CCOCC1)c1ccc(Nc2nccc(-c3cc4ccccc4s3)n2)cc1 | binding, competition with immobilised ligand | 1 µM | 44%
CN(C)CC#Cc1ccc(OCCCc2sc(N3CCc4cccc(C(=O)Nc5nc6ccccc6s5)c4C3)nc2C(=O)O)c(F)c1 | cell-free assay, competition with immobilised ligand | 1 µM | 94%
CC1CCCN1c1nccc(-c2cnn3ncccc23)n1 (centres unmarked) | binding | 1 µM | 100%
CCC(=O)N[C@H]1CC[C@@H](C(=O)N(C)c2ccc(-c3nc4ccccc4o3)cc2)C1 | cell-free assay, competition with immobilised ligand | 1 µM | 96%
O=C(NCCCN1CCOCC1)c1ccc(Nc2ncc(Cl)c(-c3ccc(Cl)s3)n2)cc1 | binding, competition with immobilised ligand | 1 µM | 5.9%
FC(F)(F)Oc1cccc(-c2cnc3ccc(-c4ccncc4)nn23)c1 | cell-free assay, competition with immobilised ligand | 5 µM | 77%
N[C@H]1CCN(c2nccc(-c3cnn4ncccc34)n2)C1 | binding | 1 µM | 71%
N#Cc1ccc(Nc2ccc3[nH]c(=O)[nH]c3c2)c(Cl)c1 | cell-free assay, competition with immobilised ligand | 1 µM | 86%
C[C@H]1CCN(c2nccc(-c3cnn4ncccc34)n2)C1 | binding | 1 µM | 91%
FC(F)(F)c1ccc2c(c1)nc(-c1cccnc1)n2C1CC1 | cell-free assay, competition with immobilised ligand | 1 µM | 94%
CNC(=O)[C@@H]1CC[C@@H](n2c(-c3ccc4cnccc4c3)nc3ccc(C(=O)NCc4cccc(C(N)=O)c4)cc32)C1 | binding, competition with immobilised ligand | 1 µM | 96%
NS(=O)(=O)c1cc(NC(=O)C2(c3ccccc3Cl)CC2)ccc1Oc1cccc(Cl)c1 | cell-free assay, competition with immobilised ligand | 1 µM | 84%
CN(c1nccc(-c2cnn3ncccc23)n1)C1CC1 | binding | 1 µM | 88%
Cc1cnc(Nc2ccc(C(=O)N3CCC(N4CCCC4)CC3)cc2)nc1-c1cc2ccccc2s1 | binding, competition with immobilised ligand | 1 µM | 52%
CNC(=O)Nc1ccc2c(c1)CC[C@@]21OC(=O)N(CC(=O)N(Cc2ccc(F)cc2)[C@@H](C)C(F)(F)F)C1=O | cell-free assay, competition with immobilised ligand | 1 µM | 91%
CN(CCCC(F)(F)F)c1nccc(-c2cnn3ncccc23)n1 | binding | 1 µM | 99%
O=C(Nc1c[nH]nc1C(=O)NC1CCNCC1)c1cc(F)cc(F)c1 | binding, competition with immobilised ligand | 1 µM | 92%
c1cncc(-c2cccc(Nc3nccc(NC4CCCCC4)n3)c2)c1 | binding, competition with immobilised ligand | 10 µM | 100%
